The results in this text go back to article PMC2652733 (Bioconjugate chemistry, 2009).

One data set relates to RIF tumor cells. Put plainly: In vitro photosensitizing efficacy. The settings on record: for in vitro photosensitizing ability: lower light and drug doses, RIF cells; for in vitro photosensitizing ability (comparative): 24 h post-incubation, light dose 6.0 J/cm^2, drug concentration 1.0 μM and higher, 700 nm. The class given is cell-based. In a few lines: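 RIF cells were grown in α-MEM with 10% FCS and plated at 5 × 10³ cells/well overnight. Test compound was added at varied concentrations for 24 h at 37°C in the dark, then replaced with drug-free medium. Cells were irradiated with a 700 nm dye laser (3.2 mW/cm², 0-6 J/cm²) and kept 48 h in the dark. MTT was added for 4 h, followed by DMSO and a 560 nm read. Survival was expressed as % of the drug-no-light control, with 4 replicate wells.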

A further data set deals with RIF tumors. Put plainly: In vivo photosensitizing. More on the design: species or system C3H mice.
Data set [1] is described as follows: Biodistribution of 124I-labeled compounds. The data set is classed as in vivo, C3H mice bearing RIF tumors. The method, boiled down:
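RIF cells (3 × 10⁵ in 30 μl complete α-MEM) were implanted s.c. in the axilla of C3H mice and grown to 4-5 mm diameter (~5 days). The 124I-labelled test compound, in saline with 10% ethanol, was given via tail vein at 50-200 μCi. Thyroid uptake was not blocked. 3-4 mice per time point were killed at 24-96 h. Organs, blood and tail were weighed and gamma-counted, giving %ID/g.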

Setting [2] is: dose 2μmol/kg, 705 nm, 135 J/cm^2, 75 mW/cm^2.
[3] abbreviates: 24h PI, C3H mice bearing RIF tumors, i.v. 50-200 uCi.

Take `CCCCCCN1C(=O)C2=C(C)c3cc4[nH]c(cc5nc(cc6[nH]c(c(c2n3)C1=O)[C@@H](CCC(=O)OC)[C@@H]6C)C(C)=C5C(C)OCc1cccc(I)c1)c(C)c4CC` (stereo partly shown) [compound 4, 3-{1’- (3-iodobenzyloxy)ethyl}purpurin-18-N-hexylimide methyl ester]: in the data set with RIF tumor cells, the “in vitro photosensitizing ability” value is “ineffective”. In addition, the “toxicity after PDT treatment” value with RIF tumors (setting [2]) is “toxic and all mice died within 24 h PDT treatment”.

For `CCc1c(C)c2cc3nc(cc4[nH]c(c5c6nc(cc1[nH]2)C(C)=C6C(=O)N(Cc1cccc(I)c1)C5=O)[C@@H](CCC(=O)OC)[C@@H]4C)C(C)=C3C(C)OC` (stereo partly shown) [compound 10, 3-{1’- (methoxy)ethyl}purpurin-18-N-(3-iodo)benzylimide methyl ester], the “in vitro photosensitizing ability (comparative)” value in the data set on RIF tumor cells was “enhanced efficacy over the isomers 4 and 5”. Further, the “tumor uptake (abstract statement)” value in data set [1] (methyl ether analog versus purpurinimide 5) is recorded as “improved tumor uptake”. Moreover, the “in vivo PDT efficacy, fold less effective over the lead compound 1” value in the data set on RIF tumors (705 nm (10), 135 J/cm^2, 75 mW/cm^2, 24 h post-injection) is on record as “at least 1.5 fold”. In the data set with RIF tumors (doses of 1.0 and 2.5 mmol/kg, 705 nm, 135 J/cm^2, 75 mW/cm^2, 24 h post-injection), the “in vivo PDT activity compared with hexyl ether analog 5” value is recorded as “enhanced activity”.

Regarding `CCc1c(C)c2cc3nc(cc4[nH]c(c5c6nc(cc1[nH]2)C(C)=C6C(=O)C5)[C@@H](CCC(=O)OC)[C@@H]4C)C(C)=C3C(C)OCc1cccc(I)c1` (stereo partly shown) [compound 1, 3-{1’- (3-iodobenzyloxy)ethyl}pyropheophorbide-a methyl ester], the “mice tumor free on day 60” value in the data set on RIF tumors (dose 1.5 μmol/kg i.v., 665 nm, 135 J/cm^2, 75 mW/cm^2 at 24 h post injection, 5 mice/group) is on record as 4/5.

Turning to `CCCCCCOC(C)C1=C(C)c2cc3[nH]c(c4c5nc(cc6[nH]c(cc1n2)c(C)c6CC)C(C)=C5C(=O)N(Cc1cccc(I)c1)C4=O)[C@@H](CCC(=O)OC)[C@@H]3C` (stereo partly shown) [compound 5, 3-{1’- (Hexyloxy)ethyl}purpurin-18-N-(3-iodo)benzylimide methyl ester], in the data set with RIF tumor cells, the “in vitro photosensitizing ability (comparative)” value was “more effective than the structural isomer 4” and the “in vitro photosensitizing ability” value is recorded as “ineffective”. Further, the “in vivo PDT activity” value in the data set on RIF tumors (setting [2]) is reported as “did not show any significant activity”. Also, the “in vivo PDT activity” value with RIF tumors (doses 2.5 and 3.0 μmol/kg, 705 nm, 135 J/cm^2, 75 mW/cm^2) is “quite effective”.

For the compound “^124I- labeled analog of 3-{1’- (3-iodobenzyloxy)ethyl}purpurin-18-N-hexylimide methyl ester [compound 8]”, in data set [1] (setting [3]), the “liver uptake in comparison of the 124I-analog of pyropheophorbide 1” value was determined as 32 fold and the “spleen uptake in comparison of the 124I-analog of pyropheophorbide 1” value was found to be 85 fold.
